What was measured:
[1] = molecular target: Sodium-dependent dopamine transporter (Homo sapiens, UniProt Q01959); test: Displacement of [3H]WIN-35428 from DAT
Outline: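 Competitive radioligand binding at the dopamine transporter, with 0.5 nM [3H]WIN35,428 as the final radioligand concentration. Compounds were tested as HCl salts. Values are means ± standard error of three or four experiments, each run in duplicate.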

[2] = molecular target: Sodium-dependent noradrenaline transporter (Homo sapiens, UniProt P23975); test: Displacement of [3H]nisoxetine from NET
Sequence of Sodium-dependent noradrenaline transporter (P23975 whole entry): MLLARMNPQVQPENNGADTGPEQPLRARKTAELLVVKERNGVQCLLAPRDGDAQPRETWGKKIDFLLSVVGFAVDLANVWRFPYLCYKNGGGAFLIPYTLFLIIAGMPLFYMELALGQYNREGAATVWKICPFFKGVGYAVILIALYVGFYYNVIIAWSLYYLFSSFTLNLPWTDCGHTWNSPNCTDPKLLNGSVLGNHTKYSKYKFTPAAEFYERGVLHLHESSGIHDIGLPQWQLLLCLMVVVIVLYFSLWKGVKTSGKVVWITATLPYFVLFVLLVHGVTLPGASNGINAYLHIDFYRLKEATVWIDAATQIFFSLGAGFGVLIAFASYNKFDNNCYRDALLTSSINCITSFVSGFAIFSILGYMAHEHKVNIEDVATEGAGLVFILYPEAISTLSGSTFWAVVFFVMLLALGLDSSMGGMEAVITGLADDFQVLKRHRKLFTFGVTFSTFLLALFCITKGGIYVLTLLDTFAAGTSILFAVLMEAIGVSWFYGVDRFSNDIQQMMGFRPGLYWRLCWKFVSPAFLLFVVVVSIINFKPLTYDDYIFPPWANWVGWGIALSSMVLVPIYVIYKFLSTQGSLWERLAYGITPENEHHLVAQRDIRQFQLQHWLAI

[3] = molecular target: Sodium-dependent serotonin transporter (Homo sapiens, UniProt P31645); test: Displacement of [3H]paroxetine from 5HTT
Sequence of Sodium-dependent serotonin transporter (P31645 whole entry): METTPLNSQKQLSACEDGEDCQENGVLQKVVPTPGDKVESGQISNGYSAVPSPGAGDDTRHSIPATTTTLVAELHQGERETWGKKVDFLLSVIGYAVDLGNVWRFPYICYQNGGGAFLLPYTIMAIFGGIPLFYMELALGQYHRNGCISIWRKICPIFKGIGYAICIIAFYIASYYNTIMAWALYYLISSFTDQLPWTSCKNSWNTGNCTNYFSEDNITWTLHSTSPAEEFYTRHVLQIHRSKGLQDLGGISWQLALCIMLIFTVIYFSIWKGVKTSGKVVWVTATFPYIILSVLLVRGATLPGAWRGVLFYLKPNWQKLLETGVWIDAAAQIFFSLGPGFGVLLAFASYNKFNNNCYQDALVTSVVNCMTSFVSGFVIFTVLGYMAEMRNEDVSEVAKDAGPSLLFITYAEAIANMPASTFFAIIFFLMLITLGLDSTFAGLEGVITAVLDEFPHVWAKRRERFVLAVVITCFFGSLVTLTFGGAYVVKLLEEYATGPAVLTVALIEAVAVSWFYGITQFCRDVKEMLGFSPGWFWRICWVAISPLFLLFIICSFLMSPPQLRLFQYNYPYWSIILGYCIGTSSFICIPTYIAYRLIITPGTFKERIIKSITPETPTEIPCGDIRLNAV
Outline: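 Competitive radioligand binding at the serotonin transporter, with 0.2 nM [3H]paroxetine as the final radioligand concentration. Compounds were tested as HCl salts. Values are means ± standard error of three or four experiments, each run in duplicate.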

Sequence of Sodium-dependent dopamine transporter (Q01959 whole entry): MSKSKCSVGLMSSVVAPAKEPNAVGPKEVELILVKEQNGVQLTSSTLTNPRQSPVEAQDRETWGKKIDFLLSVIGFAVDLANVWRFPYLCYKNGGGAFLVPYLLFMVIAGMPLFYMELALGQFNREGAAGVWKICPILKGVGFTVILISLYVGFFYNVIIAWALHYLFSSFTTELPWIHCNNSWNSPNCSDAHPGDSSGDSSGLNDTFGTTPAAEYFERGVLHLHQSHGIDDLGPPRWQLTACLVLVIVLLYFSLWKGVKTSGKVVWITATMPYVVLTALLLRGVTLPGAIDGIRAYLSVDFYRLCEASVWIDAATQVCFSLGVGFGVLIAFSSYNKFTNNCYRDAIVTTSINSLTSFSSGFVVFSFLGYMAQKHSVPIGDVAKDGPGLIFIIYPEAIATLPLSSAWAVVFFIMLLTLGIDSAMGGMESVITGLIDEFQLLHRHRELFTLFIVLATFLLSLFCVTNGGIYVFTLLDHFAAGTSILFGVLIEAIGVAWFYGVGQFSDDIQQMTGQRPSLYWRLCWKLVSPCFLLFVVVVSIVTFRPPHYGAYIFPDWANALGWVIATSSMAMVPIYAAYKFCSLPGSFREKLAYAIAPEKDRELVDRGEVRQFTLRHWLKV

SMILES: Cc1ccc([C@H]2CC3CCC([C@H]2c2onc(C)c2-c2ccc(Cl)cc2)N3C)cc1 (some centres not stated)
- IC50 [1]: 0.0657 µM
- Ki [2]: 0.519 µM
- Ki [3]: 0.864 µM

SMILES: Cc1ccc(Cc2cc([C@@H]3C4CCC(C[C@@H]3c3ccc(Cl)cc3)N4C)on2)cc1 (some centres not stated)
- IC50 [1]: 0.0221 µM
- Ki [2]: 1.1 µM
- Ki [3]: 0.0429 µM

SMILES: Cc1ccc(Cc2cc([C@@H]3C4CCC(C[C@@H]3c3ccc(C)cc3)N4C)on2)cc1 (some centres not stated)
- IC50 [1]: 0.0069 µM
- Ki [2]: 0.77 µM
- Ki [3]: 0.0897 µM

SMILES: CN1C2CCC1[C@@H](c1cc(Cc3ccc(Cl)cc3)no1)[C@@H](c1ccc(Cl)cc1)C2 (some centres not stated)
- IC50 [1]: 0.0175 µM
- Ki [2]: 0.677 µM
- Ki [3]: 0.079 µM

SMILES: COc1ccc(-c2c(C)noc2[C@@H]2C3CCC(C[C@@H]2c2ccc(C)cc2)N3C)cc1 (some centres not stated)
- IC50 [1]: 0.119 µM
- Ki [2]: 1.3 µM
- Ki [3]: > 2 µM

SMILES: CN1C2CCC1[C@@H](c1cc(Cc3ccc(F)cc3)no1)[C@@H](c1ccc(Cl)cc1)C2 (some centres not stated)
- IC50 [1]: 0.0086 µM
- Ki [2]: 0.435 µM
- Ki [3]: 0.072 µM

SMILES: Cc1ccc([C@H]2CC3CCC([C@H]2c2cc(-c4ccc(Cl)cc4)no2)N3C)cc1 (some centres not stated)
- IC50 [1]: 0.00874 µM
- Ki [2]: > 2 µM
- Ki [3]: > 2 µM

SMILES: Cc1ccc([C@H]2CC3CCC([C@H]2c2onc(C)c2-c2ccc(F)cc2)N3C)cc1 (some centres not stated)
- IC50 [1]: 0.076 µM
- Ki [2]: 0.349 µM
- Ki [3]: > 2 µM

SMILES: Cc1ccc([C@H]2CC3CCC([C@H]2c2cc(Cc4ccc(F)cc4)no2)N3C)cc1 (some centres not stated)
- IC50 [1]: 0.0059 µM
- Ki [2]: 0.454 µM
- Ki [3]: 0.113 µM

SMILES: Cc1ccc(-c2c(C)noc2[C@@H]2C3CCC(C[C@@H]2c2ccc(C)cc2)N3C)cc1 (some centres not stated)
- IC50 [1]: 0.173 µM
- Ki [2]: > 2 µM
- Ki [3]: 1 µM

SMILES: Cc1ccc(-c2cc([C@@H]3C4CCC(C[C@@H]3c3ccc(C)cc3)N4C)on2)cc1 (some centres not stated)
- IC50 [1]: 0.013 µM
- Ki [2]: > 2 µM
- Ki [3]: > 2 µM

SMILES: Cc1noc([C@@H]2C3CCC(C[C@@H]2c2ccc(Cl)cc2)N3C)c1-c1ccc(F)cc1 (some centres not stated)
- IC50 [1]: 0.111 µM
- Ki [2]: 0.466 µM
- Ki [3]: 0.908 µM

SMILES: Cc1noc([C@@H]2C3CCC(C[C@@H]2c2ccc(Cl)cc2)N3C)c1-c1ccc(Cl)cc1 (some centres not stated)
- IC50 [1]: 0.0687 µM
- Ki [2]: 0.788 µM
- Ki [3]: 0.387 µM

SMILES: Cc1ccc(-c2c(C)noc2[C@@H]2C3CCC(C[C@@H]2c2ccc(Cl)cc2)N3C)cc1 (some centres not stated)
- IC50 [1]: 0.135 µM
- Ki [2]: > 2 µM
- Ki [3]: 0.297 µM

SMILES: Cc1ccc([C@H]2CC3CCC([C@H]2c2cc(-c4ccc(F)cc4)no2)N3C)cc1 (some centres not stated)
- IC50 [1]: 0.00645 µM
- Ki [2]: 0.552 µM
- Ki [3]: > 2 µM

SMILES: CN1C2CCC1[C@@H](c1cc(-c3ccc(Cl)cc3)no1)[C@@H](c1ccc(Cl)cc1)C2 (some centres not stated)
- IC50 [1]: 0.00642 µM
- Ki [2]: > 2 µM
- Ki [3]: > 2 µM

SMILES: COc1ccc(Cc2cc([C@@H]3C4CCC(C[C@@H]3c3ccc(Cl)cc3)N4C)on2)cc1 (some centres not stated)
- IC50 [1]: 0.0061 µM
- Ki [2]: 0.347 µM
- Ki [3]: 0.0144 µM

SMILES: CN1C2CCC1[C@@H](c1cc(-c3ccc(F)cc3)no1)[C@@H](c1ccc(Cl)cc1)C2 (some centres not stated)
- IC50 [1]: 0.00186 µM
- Ki [2]: 0.553 µM
- Ki [3]: 0.66 µM

SMILES: COc1ccc(-c2cc([C@@H]3C4CCC(C[C@@H]3c3ccc(Cl)cc3)N4C)on2)cc1 (some centres not stated)
- IC50 [1]: 0.00157 µM
- Ki [2]: 0.454 µM
- Ki [3]: 0.535 µM

SMILES: Cc1ccc([C@H]2CC3CCC([C@H]2c2cc(Cc4ccc(Cl)cc4)no2)N3C)cc1 (some centres not stated)
- IC50 [1]: 0.0222 µM
- Ki [2]: 0.84 µM
- Ki [3]: 0.085 µM

SMILES: COc1ccc(-c2c(C)noc2[C@@H]2C3CCC(C[C@@H]2c2ccc(Cl)cc2)N3C)cc1 (some centres not stated)
- IC50 [1]: 0.0816 µM
- Ki [2]: > 2 µM
- Ki [3]: 1.8 µM

SMILES: Cc1ccc(-c2cc([C@@H]3C4CCC(C[C@@H]3c3ccc(Cl)cc3)N4C)on2)cc1 (some centres not stated)
- IC50 [1]: 0.00409 µM
- Ki [2]: 1.03 µM
- Ki [3]: 0.522 µM

SMILES: COc1ccc(-c2cc([C@@H]3C4CCC(C[C@@H]3c3ccc(C)cc3)N4C)on2)cc1 (some centres not stated)
- IC50 [1]: 0.00393 µM
- Ki [2]: 0.455 µM
- Ki [3]: 0.366 µM

SMILES: COc1ccc(Cc2cc([C@@H]3C4CCC(C[C@@H]3c3ccc(C)cc3)N4C)on2)cc1 (some centres not stated)
- IC50 [1]: 0.0096 µM
- Ki [2]: 0.357 µM
- Ki [3]: 0.0411 µM
